Test results from ChEMBL document CHEMBL1128471, “Reversible inhibitors of the gastric (H+/K+)-ATPase. 4. Identification of an inhibitor with an intermediate duration of action” (J Med Chem, 1995).

Tests used:
[1] = target: Potassium-transporting ATPase (Sus scrofa, UniProt P19156); test: Inhibition of K+ -stimulated gastric ATPase activity was measured using lyophilized gastric vesicles at pH 7; assay type: tissue-based, Stomach
Method in brief: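 K+-stimulated ATPase activity was measured in lyophilized (permeabilized) gastric vesicles at pH 7. The value is an IC50, or percent inhibition at the stated concentration where no IC50 could be determined.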

[2] = target: T1, Potassium-transporting ATPase (Rattus norvegicus) (UniProt P09626+P18598); test: Inhibition of pentagastrin-stimulated gastric acid secretion at a single dose of 10 umol/kg.; assay type: functional; settings: Stomach
Method in brief: (§1)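 Anesthetized, lumen-perfused rats were given pentagastrin to stimulate gastric acid secretion, and compounds were given iv. The value is an ED50 (µmol/kg iv) with 95% confidence limits, or percent inhibition ± SEM at a single 10 µmol/kg iv dose.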

[3] = target: T1, Potassium-transporting ATPase (Rattus norvegicus); test: Inhibition of pentagastrin-stimulated gastric acid secretion in the anesthetized rat after iv administration; assay type: functional, organism-based; settings: Stomach; method in brief: as §1
Canis familiaris = test: Mean percent peak inhibition of histamine-stimulated gastric acid secretion in the heidenhain pouch dog following a single dose of 1 umol/kg through iv administration.; assay type: functional; settings: Canis lupus familiaris, Stomach

Sequence of Potassium-transporting ATPase (P18434 whole entry): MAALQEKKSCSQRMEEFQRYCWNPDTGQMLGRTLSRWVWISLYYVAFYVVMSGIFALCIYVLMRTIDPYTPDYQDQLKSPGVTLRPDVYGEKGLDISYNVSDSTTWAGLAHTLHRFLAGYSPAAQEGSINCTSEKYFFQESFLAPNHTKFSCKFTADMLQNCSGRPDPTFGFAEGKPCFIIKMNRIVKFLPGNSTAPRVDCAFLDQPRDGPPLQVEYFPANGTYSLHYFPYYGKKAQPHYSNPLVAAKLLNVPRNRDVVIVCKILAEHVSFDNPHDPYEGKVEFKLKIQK
Sequence of Potassium-transporting ATPase (P19156 whole entry): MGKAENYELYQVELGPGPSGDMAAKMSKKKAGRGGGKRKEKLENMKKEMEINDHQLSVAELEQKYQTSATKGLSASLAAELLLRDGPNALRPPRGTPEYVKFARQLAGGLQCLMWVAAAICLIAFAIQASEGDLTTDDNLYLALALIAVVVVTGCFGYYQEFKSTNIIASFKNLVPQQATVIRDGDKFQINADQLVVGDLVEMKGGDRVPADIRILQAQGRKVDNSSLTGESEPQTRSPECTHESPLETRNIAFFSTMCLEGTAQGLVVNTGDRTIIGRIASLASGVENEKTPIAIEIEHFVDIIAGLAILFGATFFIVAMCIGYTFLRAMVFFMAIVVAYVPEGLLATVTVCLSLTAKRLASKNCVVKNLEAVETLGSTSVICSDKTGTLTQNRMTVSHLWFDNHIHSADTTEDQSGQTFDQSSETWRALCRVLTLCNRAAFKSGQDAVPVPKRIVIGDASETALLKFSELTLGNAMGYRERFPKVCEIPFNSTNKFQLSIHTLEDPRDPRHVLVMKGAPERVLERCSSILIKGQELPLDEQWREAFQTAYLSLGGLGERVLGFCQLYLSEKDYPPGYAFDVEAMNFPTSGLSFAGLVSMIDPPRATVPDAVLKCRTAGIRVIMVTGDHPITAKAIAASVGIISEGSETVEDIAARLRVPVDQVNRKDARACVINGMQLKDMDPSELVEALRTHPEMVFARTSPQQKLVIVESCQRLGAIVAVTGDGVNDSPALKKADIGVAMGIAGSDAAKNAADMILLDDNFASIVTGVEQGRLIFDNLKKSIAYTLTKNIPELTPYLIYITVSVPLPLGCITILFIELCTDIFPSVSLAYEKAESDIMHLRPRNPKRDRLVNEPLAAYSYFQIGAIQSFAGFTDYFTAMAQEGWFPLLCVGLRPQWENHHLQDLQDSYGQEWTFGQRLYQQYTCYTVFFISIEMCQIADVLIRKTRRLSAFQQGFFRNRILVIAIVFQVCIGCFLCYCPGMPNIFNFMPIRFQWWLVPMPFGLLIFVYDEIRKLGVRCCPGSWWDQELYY

Row | SMILES | IC50 [1] [µM] | inhibition [2] [%] | ED50 [3] [µmol/kg] | inhibition in vivo at 1 µmol/kg (Canis familiaris) [%]
1 | CCCC(=O)c1cnc2c(OCCCN3CCOCC3)cccc2c1Nc1ccccc1C | 0.89 | 48 |  | 
2 | CCCC(=O)c1cnc2c(OC)cccc2c1Nc1cc(C)cc(C)c1 | 11.3 | 39 |  | 
3 | CCCC(=O)c1cnc2c(Oc3ccnc(Cl)c3)cccc2c1Nc1ccccc1C | 6.9 | 33 |  | 
4 | CCCC(=O)c1cnc2c(OC)cccc2c1Nc1cccc(CO)c1C | 6 | 44 |  | 
5 | CCCC(=O)c1cnc2ccc(O)cc2c1Nc1ccc(O)cc1C | 0.071 | 51 |  | 
6 | CCCC(=O)c1cnc2c(OCCCO)cccc2c1Nc1c(C)cccc1C | 1.21 | 75 |  | 
7 | CCCC(=O)c1cnc2c(O)cccc2c1Nc1ccccc1C | 3.3 | 39 |  | 
8 | CCCC(=O)c1cnc2c(OCCCC(=O)NC(C)(C)CO)cccc2c1Nc1c(C)cccc1C | 2.8 | 61 |  | 
9 | CCCC(=O)c1cnc2c(OCCCc3c[nH]cn3)cccc2c1Nc1c(C)cccc1C |  | 40 |  | 
10 | CCCC(=O)c1cnc2c(NCCc3cnc[nH]3)cccc2c1Nc1ccccc1C | 1.4 |  |  | 
11 | CCCC(=O)c1cnc2c(OCCCN3CCCCC3)cccc2c1Nc1ccccc1C | 0.5 | 31 |  | 
12 | CCCC(=O)c1cnc2c(OC)cccc2c1Nc1ccc(OCCCn2ccnc2)cc1C | 34 |  |  | 
13 | CCCC(=O)c1cnc2c(OCCCN(C)Cc3ccccc3)cccc2c1Nc1ccccc1C | 0.65 | 39 |  | 
14 | CCCC(=O)c1cnc2c(NCCO)cccc2c1Nc1ccccc1C | 7.1 | 62 |  | 
15 | CCCC(=O)c1cnc2c(OC)cccc2c1Nc1ccc(O)cc1 | 0.67 | 39 |  | 
16 | CCCC(=O)c1cnc2c(C)cccc2c1Nc1ccc(OC)cc1C | 1.7 |  | 4.7 | 
17 | CCCC(=O)c1cnc2c(OC)cccc2c1Nc1c(C)cc(C)cc1C | 3.1 |  | 10.8 | 
18 | CCCC(=O)c1cnc2c(CO)cccc2c1Nc1ccc(F)cc1C |  | 55 |  | 
19 | CCCC(=O)c1cnc2c(OC)cc(O)cc2c1Nc1ccccc1C | 1.3 | 63 |  | 
20 | CCCC(=O)c1cnc2c(OC)cccc2c1Nc1ccccc1OCC | 2 |  | 4.9 | 
21 | CCCC(=O)c1cnc2c(CC(=O)O)cccc2c1Nc1ccccc1C | 7.2 | 24 |  | 
22 | Cc1ccccc1Nc1c(C(=O)C(C)C)cnc2c(CO)cccc12 |  |  | 1.86 | 

Row | SMILES | IC50 [1] [µM] | inhibition [2] [%] | ED50 [3] [µmol/kg] | inhibition in vivo at 1 µmol/kg (Canis familiaris) [%]
23 | CCCC(=O)c1cnc2c(OC)cccc2c1Nc1ccccc1COC |  | 43 |  | 
24 | Cc1ccccc1Nc1c(C(=O)C(C)C)cnc2c(O)cccc12 | 1.2 | 48 |  | 
25 | CCCC(=O)c1cnc2c(C(O)CN(C)C)cccc2c1Nc1ccccc1C (stereo not drawn) |  | 11 |  | 
26 | CCCC(=O)c1cnc2c(OC)cc(O)cc2c1Nc1ccc(F)cc1C | 2.1 | 54 |  | 
27 | CCCC(=O)c1cnc2c(C3OC3CO)cccc2c1Nc1ccccc1C (stereo in doubt; 29b) [listing 1 of 2 here] | 3.1 |  |  | 
28 | CCCC(=O)c1cnc2c(C=O)cccc2c1Nc1ccccc1C | 1.2 | 64 |  | 51
29 | CCCC(=O)c1cnc2c(/C=C/CO)cccc2c1Nc1ccccc1C | 2.3 | 68 |  | 17
30 | CCCC(=O)c1cnc2c(OCCCN3CCCC3)cccc2c1Nc1ccccc1C | 0.51 | 31 |  | 
31 | CCCC(=O)c1cnc2c(C)cccc2c1Nc1ccccc1OC | 2.2 |  | 3.98 | 
32 | C=CC(O)c1cccc2c(Nc3ccccc3C)c(C(=O)CCC)cnc12 (stereo not drawn) | 0.66 | 49 |  | 
33 | CCCC(=O)c1cnc2c(C)cccc2c1Nc1ccccc1Cl | 6.3 |  |  | 
34 | CCC(=O)c1cnc2c(O)cccc2c1Nc1ccccc1C | 0.86 | 45 |  | 
35 | CCCC(=O)c1cnc2c(C(O)CN3CCOCC3)cccc2c1Nc1ccccc1C (stereo not drawn) |  | 4 |  | 
36 | CCCC(=O)c1cnc2cc(O)ccc2c1Nc1ccccc1C | 1.2 | 56 |  | 
37 | CCCC(=O)c1cnc2c(OC)cccc2c1Nc1ccccc1CO |  | 33 |  | 
38 | CCCC(=O)c1cnc2c(OC)cccc2c1Nc1c(OC)cc(OC)cc1OC | 4.6 | 24 |  | 
39 | CCCC(=O)c1cnc2c(OC)cccc2c1Nc1c(C)cc(O)c(O)c1C | 2.8 | 50 |  | 
40 | CCCC(=O)c1cnc2c(OCCCC(=O)OCC)cccc2c1Nc1ccccc1C | 1.6 | 52 |  | 
41 | CCCC(=O)c1cnc2c(C(C)=O)cccc2c1Nc1ccc(O)cc1C | 0.55 | 44 |  | 
42 | CCCC(=O)c1cnc2c(OC)cccc2c1Nc1c(C)cc2c(c1C)OCO2 |  | 51 |  | 
43 | Cc1cc(F)ccc1Nc1c(C(=O)C(C)C)cnc2c(O)cccc12 | 2.7 | 20 |  | 
44 | CCCC(=O)c1cnc2c(NCCc3c[nH]cn3)cccc2c1Nc1ccccc1C |  | 31 |  | 

Row | SMILES | IC50 [1] [µM] | inhibition [2] [%] | ED50 [3] [µmol/kg] | inhibition in vivo at 1 µmol/kg (Canis familiaris) [%]
45 | COCCOc1cccc2c(Nc3ccc(F)cc3C)c(C(=O)C(C)C)cnc12 | 1.7 | 57 |  | 
46 | CCCC(=O)c1cnc2c(OCCO)cccc2c1Nc1ccc(O)cc1C | 0.21 | 70 |  | 
47 | CCCC(=O)c1cnc2c(N)cccc2c1Nc1c(C)cccc1C | 5.8 | 57 |  | 
48 | CCC(=O)c1cnc2c(OCCCNc3nccs3)cccc2c1Nc1c(C)cccc1C | 1.7 | 48 |  | 
49 | CCCC(=O)c1cnc2c(OC)cccc2c1Nc1cc(C)ccc1C | 2.5 | 48 |  | 
50 | CCCC(=O)c1cnc2c(O)cccc2c1Nc1ccc(F)cc1C | 7.6 | 33 |  | 
51 | CCCC(=O)c1cnc2c(C(N)=O)cccc2c1Nc1ccccc1C | 1.9 | 39 |  | 
52 | CCCC(=O)c1cnc2c(OC)cccc2c1Nc1ccccc1O | 1.3 | 41 |  | 
53 | CCCC(=O)c1cnc2c(OC)cccc2c1Nc1ccc(N)cc1C | 1.5 | 15 |  | 
54 | CCCC(=O)c1cnc2c(OCCCN(C)CCCc3ccccc3)cccc2c1Nc1ccccc1C | 0.74 | 52 |  | 
55 | CCCC(=O)c1cnc2c(OC)cccc2c1Nc1cc(CO)ccc1C |  | 25 |  | 
56 | CCCC(=O)c1cnc2c(OC)cccc2c1Nc1ccc(C)cc1C | 4.3 | 59 |  | 
57 | CCCC(=O)c1cnc2c(OCCCc3cnc[nH]3)cccc2c1Nc1c(C)cccc1C | 0.6 |  |  | 
58 | CCCC(=O)c1cnc2ccccc2c1Nc1ccccc1C |  |  | 5.45 | 
59 | CCCC(=O)c1cnc2c(OCCCN(C)C)cccc2c1Nc1ccc(F)cc1C |  | 37 |  | 
60 | CCCC(=O)c1cnc2c(OCCOCCOCCO)cccc2c1Nc1ccc(F)cc1C | 3.6 | 51 |  | 
61 | CCCC(=O)c1cnc2c(OC)cccc2c1Nc1ccc(OC)cc1OC | 2.1 | 53 |  | 
62 | CCC(=O)c1cnc2c(Oc3ccccn3)cccc2c1Nc1c(C)cccc1C | 4.7 | 77 |  | 81
63 | CCCC(=O)c1c(C)nc2ccccc2c1Nc1ccccc1C | 34 |  |  | 
64 | CCCC(=O)c1cnc2c(OC)cccc2c1Nc1ccc(N(C)C)cc1C | 2.32 | 20 |  | 
65 | CCCC(=O)c1cnc2c(C(C)=O)cccc2c1Nc1ccccc1C | 1.5 | 37 |  | 
66 | CCCC(=O)c1cnc2c(OC)cccc2c1Nc1ccc(NS(C)(=O)=O)cc1C | 45 |  |  | 

Row | SMILES | IC50 [1] [µM] | inhibition [2] [%] | ED50 [3] [µmol/kg] | inhibition in vivo at 1 µmol/kg (Canis familiaris) [%]
67 | CCCC(=O)c1cnc2c(NCCCN3CCOCC3)cccc2c1Nc1ccccc1C | 2.4 | 47 |  | 
68 | CCCC(=O)c1cnc2c(OCCCC(=O)Nc3ccncc3)cccc2c1Nc1ccccc1C | 2.6 | 46 |  | 
69 | CCCC(=O)c1cnc2c(OCCCNc3ccccn3)cccc2c1Nc1c(C)cccc1C | 0.9 | 49 |  | 
70 | CCC(=O)c1cnc2c(O)cccc2c1Nc1ccc(F)cc1C | 1.9 | 48 |  | 
71 | CCCC(=O)c1cnc2c(OC)cccc2c1Nc1ccc(NC(C)=O)cc1C | 12 |  |  | 
72 | CCCC(=O)c1cnc2c(COC(=O)NC)cccc2c1Nc1ccccc1C | 6.6 | 49 |  | 
73 | CCCC(=O)c1cnc2c(N)cccc2c1Nc1ccccc1C | 6 | 59 |  | 
74 | CCCC(=O)c1cnc2ccc(O)cc2c1Nc1ccccc1C | 0.24 | 58 |  | 
75 | CCCC(=O)c1cnc2c(C3OC3CO)cccc2c1Nc1ccccc1C (stereo in doubt; 29a) |  | 56 |  | 
76 | CCCC(=O)c1cnc2c(COC(=O)CC)cccc2c1Nc1ccccc1C | 18.4 |  |  | 
77 | CCCC(=O)c1cnc2c(CC(=O)OC)cccc2c1Nc1ccccc1C | 5.4 | 43 |  | 
78 | CCCC(=O)c1cnc2c(OCCCC(N)=O)cccc2c1Nc1c(C)cccc1C | 2.2 | 72 |  | 
79 | CCCC(=O)c1cnc2ccc(CO)cc2c1Nc1ccccc1C |  | 46 |  | 
80 | CCCC(=O)c1cnc2c(C3COCO3)cccc2c1Nc1ccccc1C (stereo not drawn) | 36 | 31 |  | 
81 | CCCC(=O)c1cnc2c(OCCN(C)C)cccc2c1Nc1ccccc1C | 0.52 | 22 |  | 
82 | CCCC(=O)c1cnc2ccc(OC)cc2c1Nc1ccccc1C | 7 | 59 |  | 
83 | CCCC(=O)c1cnc2c(OCCCc3nc4ccccc4[nH]3)cccc2c1Nc1c(C)cccc1C | 1.4 | 50 |  | 
84 | CCCC(=O)c1cnc2c(C3OC3CO)cccc2c1Nc1ccccc1C (stereo in doubt; 29b) [listing 2 of 2 here] |  | 52 |  | 
85 | CCCC(=O)c1cnc2c(OCCCN(C)C)cccc2c1Nc1ccccc1C | 0.39 | 43 |  | 14
86 | CCCC(=O)c1cnc2ccc(N)cc2c1Nc1c(C)cccc1C | 0.16 | 35 |  | 
87 | CCCC(=O)c1cnc2c(OCCOCCO)cccc2c1Nc1ccc(F)cc1C |  | 49 |  | 
